Reference: ChEMBL document CHEMBL4000211, “Discovery of novel polycyclic spiro-fused carbocyclicoxindole-based anticancer agents” (Eur J Med Chem, 2017)

Experiments:
NCI-H1299 = assay: Antiproliferative activity against human NCI-H1299 cells after 48 hrs by MTT assay; type: functional, cell-based; details: NCI-H1299, 48 h
In short: (§1)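 Cells seeded at 3×10³/well and grown 24 h, then exposed 48 h to six final concentrations, twofold steps down from 30. MTT (5 mg/mL) was added for 2–4 h at 37 °C. Supernatant was removed, formazan dissolved in DMSO, and OD read at 570 nm. Results are given as IC50, or as percent inhibition where IC50 exceeds the top concentration. At least three runs.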

CT26 = assay: Antiproliferative activity against mouse CT26 cells after 48 hrs by MTT assay; type: functional, cell-based; details: CT26, 48 h; in short: as §1
HCT-116 = assay: Antiproliferative activity against human HCT116 cells after 48 hrs by MTT assay; type: functional, cell-based; details: HCT-116, 48 h; in short: as §1
A2780/Taxol = assay: Antiproliferative activity against human A2780T cells at 30 uM after 48 hrs by MTT assay relative to control; type: functional; in short: as §1
BGC-823 = assay: Antiproliferative activity against human BGC823 cells after 48 hrs by MTT assay; type: functional, cell-based; details: BGC-823, 48 h; in short: as §1
A2780S [1] = assay: Antiproliferative activity against human A2780S cells at 30 uM after 48 hrs by MTT assay relative to control; type: functional; in short: as §1
MCF7 = assay: Antiproliferative activity against human MCF7 cells after 48 hrs by MTT assay; type: functional, cell-based; details: MCF7, 48 h; in short: as §1
A549 = assay: Antiproliferative activity against human A549 cells after 48 hrs by MTT assay; type: functional, cell-based; details: A549, 48 h; in short: as §1
NCI-H1975 = assay: Antiproliferative activity against human NCI-H1975 cells after 48 hrs by MTT assay; type: functional, cell-based; details: NCI-H1975, 48 h; in short: as §1
A2780S [2] = assay: Antiproliferative activity against human A2780S cells after 48 hrs by MTT assay; type: functional, cell-based; in short: as §1

In the case of Cc1ccc2c(c1)[C@]1(C(=O)N2)[C@H](C)C(C=O)=C[C@H]2[C@H]1c1ccccc1O[C@@H]2C, the IC50 (NCI-H1299) is reported as over 30 µM, the IC50 (CT26) is reported as over 30 µM and the IC50 (HCT-116) is reported as over 30 µM. It also gave an inhibition at 30 µM (A2780/Taxol) of 7.1%, an IC50 (BGC-823) of over 30 µM and an inhibition at 30 µM (A2780S [1]) of 12.8%. For the same compound, the IC50 (MCF7) was over 30 µM, the IC50 (A549) was over 30 µM and the IC50 (NCI-H1975) was over 30 µM.

C[C@@H]1C(C=O)=C[C@H]2[C@@H](c3ccccc3O[C@@H]2C)[C@@]12C(=O)Nc1ccccc12 gave an IC50 (NCI-H1299) of over 30 µM, an IC50 (CT26) of over 30 µM and an IC50 (HCT-116) of over 30 µM. The inhibition at 30 µM (A2780/Taxol) was 17.3%, the IC50 (BGC-823) was over 30 µM and the inhibition at 30 µM (A2780S [1]) was 23.5%. The IC50 (MCF7) was over 30 µM, the IC50 (A549) was over 30 µM and the IC50 (NCI-H1975) was over 30 µM.

C[C@@H]1C(C=O)=C[C@H]2[C@@H](c3cccc(F)c3O[C@@H]2C)[C@@]12C(=O)Nc1ccccc12 gave an IC50 (NCI-H1299) of over 30 µM, an IC50 (CT26) of over 30 µM and an IC50 (HCT-116) of over 30 µM. It also gave an inhibition at 30 µM (A2780/Taxol) of 5.7%, an IC50 (BGC-823) of over 30 µM and an inhibition at 30 µM (A2780S [1]) of 22.2%. The IC50 (MCF7) was over 30 µM, the IC50 (A549) was over 30 µM and the IC50 (NCI-H1975) was over 30 µM.

C[C@@H]1C(C=O)=C[C@H]2[C@@H](c3cc(F)ccc3O[C@@H]2C)[C@@]12C(=O)Nc1ccccc12 was tested, and the IC50 (NCI-H1299) was over 30 µM, the IC50 (CT26) was over 30 µM and the IC50 (HCT-116) was over 30 µM. The inhibition at 30 µM (A2780/Taxol) was 2.6%, the IC50 (BGC-823) was over 30 µM and the inhibition at 30 µM (A2780S [1]) was 22.7%. The IC50 (MCF7) was over 30 µM, the IC50 (A549) was over 30 µM and the IC50 (NCI-H1975) was over 30 µM.

C[C@@H]1C(C=O)=C[C@H]2[C@@H](c3cc(Br)ccc3O[C@@H]2C)[C@@]12C(=O)Nc1ccccc12 was tested, and the IC50 (NCI-H1299) was over 30 µM, the IC50 (CT26) was over 30 µM and the IC50 (HCT-116) was over 30 µM. It also gave an inhibition at 30 µM (A2780/Taxol) of 2.3%, an IC50 (BGC-823) of over 30 µM and an inhibition at 30 µM (A2780S [1]) of 35.9%. For the same compound, the IC50 (MCF7) was over 30 µM, the IC50 (A549) was over 30 µM and the IC50 (NCI-H1975) was over 30 µM.

For CC[C@@H]1C(C=O)=C[C@H]2[C@@H](c3ccccc3O[C@@H]2CC)[C@@]12C(=O)Nc1ccccc12, the IC50 (NCI-H1299) was over 30 µM, the IC50 (CT26) was over 30 µM and the IC50 (HCT-116) was over 30 µM. It also gave an inhibition at 30 µM (A2780/Taxol) of 9%, an IC50 (BGC-823) of over 30 µM and an inhibition at 30 µM (A2780S [1]) of 34.1%. It also gave an IC50 (MCF7) of over 30 µM, an IC50 (A549) of over 30 µM and an IC50 (NCI-H1975) of over 30 µM.

C[C@@H]1C(C=O)=C[C@H]2[C@@H](c3ccccc3N[C@@H]2C)[C@@]12C(=O)Nc1ccccc12 showed an IC50 (NCI-H1299) of over 30 µM, an IC50 (CT26) of over 30 µM and an IC50 (HCT-116) of over 30 µM. It also gave an inhibition at 30 µM (A2780/Taxol) of 15.2%, an IC50 (BGC-823) of over 30 µM and an inhibition at 30 µM (A2780S [1]) of 47.2%. The IC50 (MCF7) was over 30 µM, the IC50 (A549) was over 30 µM and the IC50 (NCI-H1975) was over 30 µM.

COc1ccc2c(c1)O[C@H](C)[C@H]1C=C(C=O)[C@@H](C)[C@]3(C(=O)Nc4ccccc43)[C@H]21 gave an IC50 (NCI-H1299) of over 30 µM, an IC50 (CT26) of over 30 µM and an IC50 (HCT-116) of over 30 µM. It also gave an inhibition at 30 µM (A2780/Taxol) of 3.9%, an IC50 (BGC-823) of over 30 µM and an inhibition at 30 µM (A2780S [1]) of 9.3%. It also gave an IC50 (MCF7) of over 30 µM, an IC50 (A549) of over 30 µM and an IC50 (NCI-H1975) of over 30 µM.

For C[C@@H]1C(C=O)=C[C@H]2[C@@H](c3ccccc3O[C@@H]2C)[C@@]12C(=O)Nc1ccc(F)cc12, the IC50 (NCI-H1299) was over 30 µM, the IC50 (CT26) was over 30 µM and the IC50 (HCT-116) was over 30 µM. The inhibition at 30 µM (A2780/Taxol) was 4.4%, the IC50 (BGC-823) was over 30 µM and the inhibition at 30 µM (A2780S [1]) was 14.5%. It also gave an IC50 (MCF7) of over 30 µM, an IC50 (A549) of over 30 µM and an IC50 (NCI-H1975) of over 30 µM.

With C[C@@H]1C(C=O)=C[C@H]2[C@@H](c3ccccc3O[C@@H]2C)[C@@]12C(=O)Nc1cc(Cl)ccc12 the IC50 (NCI-H1299) was over 30 µM, the IC50 (CT26) was over 30 µM and the IC50 (HCT-116) was over 30 µM. It also gave an IC50 (A2780S [2]) of 19.7 µM, an inhibition at 30 µM (A2780/Taxol) of 13.1% and an IC50 (BGC-823) of over 30 µM. For the same compound, the IC50 (MCF7) was over 30 µM, the IC50 (A549) was over 30 µM and the IC50 (NCI-H1975) was over 30 µM.

For C[C@@H]1C(C=O)=C[C@H]2[C@@H](c3ccccc3O[C@@H]2C)[C@@]12C(=O)N(C)c1ccccc12, the IC50 (NCI-H1299) was over 30 µM, the IC50 (CT26) was over 30 µM and the IC50 (HCT-116) was over 30 µM. The inhibition at 30 µM (A2780/Taxol) was 4.5%, the IC50 (BGC-823) was over 30 µM and the inhibition at 30 µM (A2780S [1]) was 26.3%. The IC50 (MCF7) was over 30 µM, the IC50 (A549) was over 30 µM and the IC50 (NCI-H1975) was over 30 µM.

In the case of C[C@@H]1C(C=O)=C[C@H]2[C@@H](c3cc([N+](=O)[O-])ccc3O[C@@H]2C)[C@@]12C(=O)Nc1ccccc12, the IC50 (NCI-H1299) is reported as over 30 µM, the IC50 (CT26) is reported as over 30 µM and the IC50 (HCT-116) is reported as over 30 µM. For the same compound, the inhibition at 30 µM (A2780/Taxol) was 0.2%, the IC50 (BGC-823) was over 30 µM and the inhibition at 30 µM (A2780S [1]) was 25.2%. It also gave an IC50 (MCF7) of over 30 µM, an IC50 (A549) of over 30 µM and an IC50 (NCI-H1975) of over 30 µM.

Work on C[C@@H]1C(C=O)=C[C@H]2[C@@H](c3ccccc3OC2(C)C)[C@@]12C(=O)Nc1ccccc12 yielded an IC50 (NCI-H1299) of over 30 µM, an IC50 (CT26) of over 30 µM and an IC50 (HCT-116) of over 30 µM. It also gave an inhibition at 30 µM (A2780/Taxol) of 3.8%, an IC50 (BGC-823) of over 30 µM and an inhibition at 30 µM (A2780S [1]) of 14.4%. It also gave an IC50 (MCF7) of over 30 µM, an IC50 (A549) of over 30 µM and an IC50 (NCI-H1975) of over 30 µM.

Cc1ccc2c(c1)[C@@H]1[C@H](C=C(C=O)[C@@H](C)[C@]13C(=O)Nc1ccccc13)[C@@H](C)O2 was tested, and the IC50 (NCI-H1299) was over 30 µM, the IC50 (CT26) was over 30 µM and the IC50 (HCT-116) was over 30 µM. The inhibition at 30 µM (A2780/Taxol) was 10.4%, the IC50 (BGC-823) was over 30 µM and the inhibition at 30 µM (A2780S [1]) was 28.2%. It also gave an IC50 (MCF7) of over 30 µM, an IC50 (A549) of over 30 µM and an IC50 (NCI-H1975) of over 30 µM.

Compound O=CC1=C[C@@H]2COc3ccccc3[C@H]2C2(C1)C(=O)Nc1ccccc12 (some centres not stated) has an IC50 (NCI-H1299) of over 30 µM, an IC50 (CT26) of 27.1 µM and an IC50 (HCT-116) of 25.8 µM. For the same compound, the IC50 (A2780S [2]) was 21.6 µM, the inhibition at 30 µM (A2780/Taxol) was 25% and the IC50 (BGC-823) was over 30 µM. It also gave an IC50 (MCF7) of over 30 µM, an IC50 (A549) of over 30 µM and an IC50 (NCI-H1975) of over 30 µM.

C[C@@H]1C(C=O)=C[C@H]2[C@@H](c3ccccc3O[C@@H]2C)[C@@]12C(=O)N(c1ccccc1)c1ccccc12 was tested, and the IC50 (NCI-H1299) was 30 µM, the IC50 (CT26) was over 30 µM and the IC50 (HCT-116) was over 30 µM. The IC50 (A2780S [2]) was 18.9 µM, the inhibition at 30 µM (A2780/Taxol) was 40.6% and the IC50 (BGC-823) was 25.7 µM. For the same compound, the IC50 (MCF7) was over 30 µM, the IC50 (A549) was over 30 µM and the IC50 (NCI-H1975) was over 30 µM.

C[C@@H]1C(C=O)=C[C@H]2[C@@H](c3cc(Cl)ccc3O[C@@H]2C)[C@@]12C(=O)Nc1ccccc12 was tested, and the IC50 (NCI-H1299) was over 30 µM, the IC50 (CT26) was over 30 µM and the IC50 (HCT-116) was over 30 µM. It also gave an inhibition at 30 µM (A2780/Taxol) of 5.8%, an IC50 (BGC-823) of over 30 µM and an inhibition at 30 µM (A2780S [1]) of 16.5%. The IC50 (MCF7) was over 30 µM, the IC50 (A549) was over 30 µM and the IC50 (NCI-H1975) was over 30 µM.

With CCC[C@@H]1C(C=O)=C[C@H]2[C@@H](c3ccccc3O[C@@H]2CCC)[C@@]12C(=O)Nc1ccccc12 the IC50 (NCI-H1299) was over 30 µM, the IC50 (CT26) was over 30 µM and the IC50 (HCT-116) was over 30 µM. For the same compound, the IC50 (A2780S [2]) was 25.7 µM, the inhibition at 30 µM (A2780/Taxol) was 33.1% and the IC50 (BGC-823) was over 30 µM. It also gave an IC50 (MCF7) of over 30 µM, an IC50 (A549) of over 30 µM and an IC50 (NCI-H1975) of over 30 µM.
